OX1R antag-1 – antagonists of human orexin 1 receptor (OX1R); O43613; inhibition, % at 6.6 µM; hit rate 1.8% among 330,000; OX1R-expressing cells, FRET antagonist read-out; in the data active = inhibition mostly above about 38%, no sharp cut-off; inactive = mostly below about 40%;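 also: 0% = agonist challenge alone and 100% = reference antagonist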
zfTRPN1 agonist – agonists of zebrafish TRPN1 channel; activation, % at 3 µM; HEK293 zebrafish TRPN1-YFP, Fluo-8 calcium fluorescence; 100% = response to 87 µM carbachol; AID 1424; hit rate 0.18% among 220,000;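 active = activation above its plate's cutoff, the mean activation of test wells on that plate plus 3 SD, cut at about 19% in these data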;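 also: 0% = DMSO alone and 100% = 87 µM carbachol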
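Material – zebrafish TRPN1-YFP in HEK293 cells · Doses – 3 µM single point · Schedule – dye 1 h 37 °C plus 30 min RT · Signal – Fluo-8 calcium fluorescence, excitation 470-495 nm, emission 515-575 nm · Read-out – % activation versus carbachol response · Control set – carbachol high, DMSO low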
OX1R antag-2 – antagonists of human orexin 1 receptor; O43613; CHO/OX1R cells, Fluo-8 calcium fluorescence, orexin A; inhibition, % at 5 µM; hit rate 0.43% among 330,000; AID 434989;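 active = inhibition above its plate's threshold, mean inhibition of all tested compounds on the plate plus 3 SD, cut at about 37% in these data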;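 also: 0% = orexin A challenge wells and 100% = SB-334867-A antagonist wells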
TRPML3 ag – human mucolipin-3 channel agonism. HEK293 TRPML3-YFP, Fluo-8 calcium fluorescence; 100% = the carbachol control signal. activation, % at 3 µM. hit rate 0.29% among 220,000. AID 1448;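 active = activation above its plate's cutoff, the mean activation of the plate's test wells plus 3 SD, cut at about 12% in these data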;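 also: 0% = DMSO only wells and 100% = carbachol wells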
Target sequence (Q8TDD5 whole entry, looked up): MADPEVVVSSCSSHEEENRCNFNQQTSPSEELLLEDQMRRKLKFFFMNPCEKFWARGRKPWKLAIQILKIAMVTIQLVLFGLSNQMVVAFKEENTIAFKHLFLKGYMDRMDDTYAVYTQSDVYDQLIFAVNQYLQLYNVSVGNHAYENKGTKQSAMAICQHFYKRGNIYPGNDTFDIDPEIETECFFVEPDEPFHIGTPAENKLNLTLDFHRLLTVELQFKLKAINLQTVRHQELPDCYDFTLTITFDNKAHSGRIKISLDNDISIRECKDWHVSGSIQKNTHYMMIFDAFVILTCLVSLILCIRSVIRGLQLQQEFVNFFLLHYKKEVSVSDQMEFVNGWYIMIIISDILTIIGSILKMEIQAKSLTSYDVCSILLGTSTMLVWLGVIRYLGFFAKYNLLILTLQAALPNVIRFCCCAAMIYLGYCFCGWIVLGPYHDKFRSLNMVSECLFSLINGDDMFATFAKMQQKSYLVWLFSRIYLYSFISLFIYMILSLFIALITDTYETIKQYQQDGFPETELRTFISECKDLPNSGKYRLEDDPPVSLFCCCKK
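Material: TRPML3-YFP stable HEK293 cells | Dosing: One concentration, 3 µM nominal, 0.3% DMSO | Timing: 125 s total fluorescence read per well | Technique: Fluo-8 calcium dye fluorescence, ex 470-495, em 515-575 nm | Measure: Percent activation from peak-to-basal fluorescence ratio, scaled between DMSO and carbachol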
CHO parental Ca – signal in parental CHO cells, OX1R antagonist counter-screen. parental CHO-K1, ATP-induced calcium, Fluo-8 fluorescence. inhibition, % at 5.6 µM. hit rate 0.63% among 330,000. AID 463079;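 active = inhibition above that plate's mean sample inhibition plus 3 SD, cut at about 26% in these data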;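 also: 0% = ATP-challenged DMSO wells and 100% = DMSO wells without ATP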
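Material: parental CHO cells / Compound: single nominal dose of 5.6 µM per compound / Signal: Fluo-8 fluorescence / Replicates: singlicate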
* hit, by the source's call; . = not tested or not shown. Shown are actives, neighbours in structure and some others; about 2.5% of the full set was active somewhere.

SMILES	OX1R antag-1	zfTRPN1 agonist	OX1R antag-2	TRPML3 ag	CHO parental Ca
O=C1NC(=S)S/C1=C\c1coc2ccccc2c1=O	64.4*	4.7	-9.1	3.4	-14.6
COc1ccc(CCN=Cc2ccccc2O)cc1OC	7.2	1.2	-13.2	0.5	-6.5
c1ccc(CNc2ncnc3scc(-c4cccs4)c23)nc1	27.7	5.8	14.4	5.5	43.7*
O=C(CSCc1cccc(Br)c1)N=Nc1c(O)[nH]c2ccccc12	51.0*	-0.7	4.9	-0.2	-15.6
CC(=O)NCCNc1ccc([N+](=O)[O-])cc1C#N	67.1*	1.0	4.7	0.8	6.1
Cc1cc(C)cc(NC(=O)CCNS(=O)(=O)c2cc(Br)cnc2N)c1	64.7*	.	-13.2	.	-16.9
CCOC(=O)c1c(NC(=O)CSc2nnc(-c3c[nH]c4ccccc34)n2CCOC)sc2c1CCCCC2	44.6*	-0.7	12.5	0.9	-8.8
CCN(CC)C(=O)CSc1nnc2nnc3cc(OC)ccc3n12	76.5*	-0.7	-6.3	2.0	-12.3
Cc1ccc(N2C(=O)[C@@H]3Cc4ccccc4CN3C2=O)cc1	6.8	2.6	-15.3	-0.5	-4.2
COc1ccc(/C=C2\SC(=S)N(NS(=O)(=O)c3ccc(C)cc3)C2=O)c(OC)c1	60.0*	.	-12.7	.	11.6
CCc1c(C)nc(SCC(=O)c2cccs2)c(C#N)c1C	63.7*	-0.9	-4.0	0.3	-5.9
Cc1[nH]c2ccccc2c1/C=N/NC(=O)c1cc(C(C)(C)C)[nH]n1	38.1*	0.6	-15.4	0.2	-6.3
O=C(Cc1ccccc1[N+](=O)[O-])NNC(=O)c1ccncc1	15.4	.	8.9	.	-1.9
Cc1ccc2c(c1)-c1c(cnn1CC(=O)NC(C)CCc1ccco1)CO2 (centres undefined)	4.5	-1.7	-9.6	-0.9	-13.1
O=C(O)c1cccc(-n2sc3ccccc3c2=O)c1	-6.9	.	-13.9	.	-5.9
NC(=O)N/N=C/c1ccc([N+](=O)[O-])o1	66.2*	.	-2.6	.	3.8
COc1ccc(C)cc1NC(=O)C1CCCN1S(=O)(=O)c1ccccc1F (centres undefined)	51.7*	.	14.1	.	-25.3
CCOc1ccc(/C=C2\SC(=S)N(NS(=O)(=O)c3ccc(C)cc3)C2=O)cc1OC	55.5	1.9	-20.1	0.6	-10.2
N#Cc1c(Cl)nsc1NC(=O)c1ccccc1	61.2*	30.0*	-4.6	21.3*	7.0
O=C(CCCNS(=O)(=O)c1cccc2nsnc12)N1CCCCC1	50.6	0.8	-13.6	0.4	3.1
O=C(CCc1ccc(S(=O)(=O)N2CCOCC2)cc1)Nc1c(F)cccc1F	3.2	.	-2.1	.	-1.1
O=C(Nc1cccc(-c2cn3ccccc3n2)c1)c1cccs1	71.0*	1.8	1.9	0.6	-4.1
COc1ccccc1C(=O)Nc1ccc(OCC(=O)N2C(C)CCCC2C)cc1 (centres undefined)	11.2	.	4.9	.	-20.5
CCc1ccc(-c2csc(NC(=O)C3=COCCO3)n2)cc1	2.4	.	-11.5	.	-19.9
Cc1nc2ccc(C(=O)N3c4ccccc4CC3C)cc2s1 (centres undefined)	20.4	2.4	-4.4	0.4	-5.3
SMILES	OX1R antag-1	zfTRPN1 agonist	OX1R antag-2	TRPML3 ag	CHO parental Ca
Cc1cccc(OCC(=O)Nc2nc3ccc([N+](=O)[O-])cc3s2)c1	40.7*	-0.9	26.7	1.1	-8.3
CCN1C(=O)c2cccc3c(S(=O)(=O)NCc4ccccc4)ccc1c23	8.3	.	-7.2	.	-27.2
CC1CCC(NC(=O)c2ccc3c(c2)S(=O)(=O)c2ccccc2C3=O)CC1 (centres undefined)	25.4	.	-15.1	.	-22.9
COc1ccc(C)cc1NC(=O)Nc1ccc(C(=O)N2CCCC2)cc1	22.5	.	10.7	.	13.0
Cc1cc(N)n(Cc2ccc(Cl)cc2)n1	39.2*	-0.3	-5.2	0.4	-31.9
CCOC(=O)c1c(CN2CCN(C)CC2)oc2ccc(O)cc12	-1.2	1.2	9.0	1.1	5.8
CCOC(=O)CC(NC(=O)c1cccc2c1C(=O)N(Cc1cccnc1)C2)c1ccc(OC(C)C)cc1 (centres undefined)	47.8*	-0.5	-16.2	-0.1	-3.0
CCOc1ccc([C@@H]2CC=C(C(=O)O)[C@H](c3cccc(Cl)c3)N2S(=O)(=O)c2ccc(C)cc2)cc1	55.2*	.	-17.7	.	3.7
CCOc1ccccc1C(=O)Nc1cccc2cccnc12	44.5*	.	9.9	.	-18.5
Cc1cc(C)cc(OCC(=O)N2N=C(C(F)(F)F)CC2(O)C(C)(C)C)c1 (centres undefined)	8.3	-0.6	8.2	-0.9	39.7*
O=C(Nc1ccc(S(=O)(=O)N2CCCCC2)cc1)c1ccc(CN2CCc3ccccc3C2)cc1	16.2	9.8	-9.9	4.4	46.9*
COc1ccc2sc(-c3ccc(S(C)(=O)=O)cc3)c(-c3ccc(SC)cc3)c2c1	11.6	.	-19.4	.	2.3
CCCCCCn1c(=O)[nH]c2nc3cc(N)ccc3nc2c1=O	17.5	37.1*	75.3*	45.7*	51.4*
O=C(Nc1ccccc1)c1snc2c(=O)[nH]cnc12	74.4*	0.5	-25.2	1.3	-16.0
C=CCn1c(SCC(=O)Nc2ccc3c(c2)OCO3)nnc1-c1cc(Br)ccc1O	64.7*	-1.6	-15.3	-0.8	-23.5
Cc1c(NC(=O)CCCN2C(=O)c3cccc4cccc(c34)C2=O)c(=O)n(-c2ccccc2)n1C	42.4*	-0.5	-13.2	-0.4	-5.0
O=[N+]([O-])C(/C=C(\Cl)[N+](=O)[O-])=C(N1CCCCC1)N1CCCCC1	63.7*	0.0	-21.1	0.2	-16.3
CN(CC(=O)Nc1ccc(Cl)c(C(F)(F)F)c1)C(=O)c1cc(=O)c2ccccc2o1	-0.6	.	-11.7	.	-6.6
CC(C)[C@H](NC(=O)N1CCn2c1nc1ccccc12)C(=O)NCC1CCCO1 (some centres undefined)	7.3	.	-19.4	.	-26.4
Cc1ccc(NC(=O)CSc2nc3nc(C)c(Br)cc3[nH]2)cc1F	44.6*	.	-3.8	.	-16.5
CCCC(=O)OCCNc1cc(Sc2nc3ccccc3[nH]2)c2nonc2c1[N+](=O)[O-]	65.2*	-1.0	13.0	0.2	37.6*
Cc1cc(C)c(S(=O)(=O)Nc2ncn[nH]2)cc1C	9.6	.	-9.6	.	-2.0
O=C1C(Cl)=C(Nc2ccc3cn[nH]c3c2)C(=O)c2ccccc21	53.8*	-2.1	58.7*	-1.3	63.8*
O=C(N/N=C/C(Cl)=C/c1ccc([N+](=O)[O-])cc1)C(=O)Nc1cccc(C(=O)O)c1	65.8*	-0.1	-16.5	-0.1	3.2
CN=C1SC(CC(=O)NCCc2ccc(OC)c(OC)c2)C(=O)N1C (centres undefined)	3.6	-0.1	104.4*	-0.4	100.7*
Cc1ccc(S(=O)(=O)N2c3ccccc3-c3c(ssc3=S)C2(C)C)cc1	87.8*	-1.0	42.4*	0.5	-30.2
CC(C)(C)NC(=O)CN1C(=O)NC(c2ccccc2)(c2ccccc2)C1=O	23.3	.	-26.6	.	-13.4

Assay outcomes from PubChem BioAssay.
